Among the data in the RNAGym collection of RNA variant scans (doi:10.1126/science.aae0568) are yeast fitness values, retold here.

Variants at the floor of the assay were thinned out.

Sequences and labels used below:
B1: tRNA (parent)
chain: GUUCCGUUGGCGUAAUGGUAACGCGUCUCCCUCCUAAGGAGAAGACUGCGGGUUCGAGUCCCGUACGGAACG

In the data set the parent is B1. Put plainly: yeast fitness relative to wild type (ratio to wild type); higher = fitter; tRNA-Arg(CCU), competitive growth, 37 C, YPD. In outline:
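Variants of the tRNA-Arg(CCU) gene were chemically synthesised with a 3% per-site mutation rate across 69 sites and placed at the native genomic locus in Saccharomyces cerevisiae. Six parallel replicates of the pooled strains were competed in YPD at 37°C for 24 hours, and gene amplicons from the start and end populations were read by 100-nucleotide paired-end sequencing. Darwinian fitness relative to wild type was derived from changes in genotype frequencies. Genotypes required ≥ 100 starting reads, and estimates < 0.5 were set to 0.5.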
Turning to G10C U19G C29U U54A, the yeast fitness was not above 0.5. With C5U C11U A15G C34U G44C U47G, the yeast fitness is not above 0.5. On to G9C C61A G67A, for which the yeast fitness is not above 0.5.

As to U54G C61G A65U, the yeast fitness is 0.596. The same measure for C11A G25A G58C A65G: 0.568; for U13C G44A A69U: 0.696; for U13A A15C C33G C49U C61U: 0.574. The same measure for C11U U35C G41A G58A: not above 0.5. U2G C62G A70U: the yeast fitness was 0.822. Consider U3A A14G C24G C29A G50C A57C, for which the yeast fitness was not above 0.5. Take U13C A14U C46U G48A C55U G68U: the yeast fitness was not above 0.5. Regarding C29U G48C, the yeast fitness turned out to be 0.859. As for C27U G48A C49U A65G, the yeast fitness amounted to 0.714. The value for C5A G44A was 0.716; that for C4G C27G C34U A37C C55U was not above 0.5. As to C31U A45U C55U, the yeast fitness was not above 0.5. Regarding U3C A40C C61G, the yeast fitness worked out at 0.576. On to A21G U35A C55U A65G, for which the yeast fitness was not above 0.5. For the variant G6A A14G G17C, the yeast fitness was not above 0.5. Regarding U2G C33G G39C C55U, the yeast fitness is 0.523.

On to U2G C22G U26C C27G C30A U32G C55G, for which the yeast fitness was not above 0.5. Consider C55G C60G C66U, for which the yeast fitness was not above 0.5. Regarding U3A C5A G12C G25A C30U A69C, the yeast fitness was not above 0.5. As to C27U G51C C62G, the yeast fitness was not above 0.5. The same measure for G39C C49U: 0.827; for G10A C29G U53A G56C C62G: not above 0.5; for C29G C31A A42C G67C: 0.606.

Take A14U U53G C61U A70G: the yeast fitness is not above 0.5.

On to A15U U28A C49U U59A C66A, for which the yeast fitness is not above 0.5.

In the case of U3G A45C, the yeast fitness amounted to 0.973. Consider C24U C49A, for which the yeast fitness was found to be 0.716. The same measure for C5U A36U A45U: not above 0.5.

Take U8G U32C C33G A43U G48C C55A: the yeast fitness was not above 0.5. In the case of A20C U54A, the yeast fitness is 0.698. For the variant U7A C34A C46U, the yeast fitness was not above 0.5. Turning to C4A C22G A69C, the yeast fitness came to 0.538.

With U32C C66U G68C, the yeast fitness stood at 0.554. With C4U U13C C66U A70C, the yeast fitness is 0.618. The value for C31U C34G was 0.591. Take U13C C66G: the yeast fitness was determined as 0.742. In the case of G39A A69C, the yeast fitness turned out to be 0.818. Take G12C C34A G44C: the yeast fitness was not above 0.5. The same measure for C24G U26A A37G G48A: not above 0.5; for C4U A14U C33U C49G C55A: not above 0.5. As for A43G C46U C60G G68U, the yeast fitness came out at 0.567. As to C11U C22G G58A C61U, the yeast fitness came to 0.608. Consider U2G C27G C66U, for which the yeast fitness is not above 0.5.

Regarding C46U A70U, the yeast fitness stood at 1.05. C34G A45G C60U A69U: the yeast fitness was not above 0.5. As to U8A C24U A40U A42C A65C A69C, the yeast fitness was not above 0.5.

In the case of C27G C31G U59A, the yeast fitness was not above 0.5. In the case of C24A C46G U59C C62U, the yeast fitness was not above 0.5.

As to G6A A43G A69U, the yeast fitness was 0.716. In the case of U2C A21G C33G U35C U59A A69U, the yeast fitness is not above 0.5. As to U8C U59A, the yeast fitness came to 0.721. In the case of A21U G41C A43C U54G A69C, the yeast fitness was 0.551. With A15G G68C, the yeast fitness turned out to be 0.648. Turning to G6A A20U C49U, the yeast fitness amounted to 0.542. With U19A C27U C66U, the yeast fitness came out at 0.786. A14U C61U: the yeast fitness came to 0.591. The same measure for U26A C30G G38C A42U G58C: 0.759.

C4G G25C C30G: the yeast fitness turned out to be 0.622. A15C C27G C49G: the yeast fitness amounted to 0.551. The value for G12C U28G A37G G41A G48A A65U C66U was not above 0.5; that for C5A A40G was 0.713. On to C29G C33G U35G G44A, for which the yeast fitness was found to be 0.628. As to A14U U16G U19A A42G C61G, the yeast fitness came to 0.535.

With A20G A36G A45U, the yeast fitness stood at 0.683. Turning to C33G C55U G56C A69C, the yeast fitness was found to be 0.831. Consider U47G C60G, for which the yeast fitness was 0.675. For C5G A20G U53A G67A, the yeast fitness is not above 0.5. As for A40U U59G, the yeast fitness turned out to be 0.815. The value for A20U A21C C29U A57C was not above 0.5; that for U28C G63A was 0.939.

Take U2C G10C A14U G38C: the yeast fitness was not above 0.5. Consider C31G G41C G50C C60U A69C, for which the yeast fitness is not above 0.5.

For C22A C33A, the yeast fitness was found to be 0.718. For C5A C11G G41C C66U, the yeast fitness was not above 0.5. As to C4G A42G, the yeast fitness came to 0.897. For the variant U19C C27U, the yeast fitness was found to be 1.08. With U16C G56A A69U, the yeast fitness is 0.799.

Turning to C5U A57C C62U, the yeast fitness came to 0.54. In the case of C5U G56A A65G C66U, the yeast fitness stood at 0.671.

Turning to C4A C30A G48C, the yeast fitness is not above 0.5. As to U3A G12C U28C G56A C60G, the yeast fitness was not above 0.5. As to G17C C49G C61A, the yeast fitness is not above 0.5. A36C C62A G67A A70G: the yeast fitness is not above 0.5.

As for C11U C34U A43G, the yeast fitness was not above 0.5.

As for A57C C61U A70U, the yeast fitness was not above 0.5.

On to A21G C46U G56A C61G, for which the yeast fitness was not above 0.5. The same measure for C31G G38A G63U: not above 0.5; for C34U C46A: 0.714; for G56C A57C A70G: 0.594.

Take A14G C34G A43C: the yeast fitness is 0.591. With C4G A20U G67A, the yeast fitness was not above 0.5. Turning to U13C C55A A65U, the yeast fitness was not above 0.5. For U2G G9C G12A A42C C46A U64C, the yeast fitness was not above 0.5.

Consider U2C A14G G18A U32A C66G, for which the yeast fitness was not above 0.5. With A20U C34G G38C G50C C60A A70C, the yeast fitness was not above 0.5. Turning to C46A G50A C60G G63C, the yeast fitness was not above 0.5. Turning to C11U G48A G51C, the yeast fitness was 0.832. As to C55A A70C, the yeast fitness is 0.807. Consider A40G C46A C62U, for which the yeast fitness turned out to be 0.734. Consider U7G C11U, for which the yeast fitness came to 0.807. For the variant A57G G67C, the yeast fitness is 0.932. Consider A40C A42G, for which the yeast fitness is 0.886. Take G38A U47C C66U: the yeast fitness came out at 0.555. In the case of U7A G18C C27G G38A, the yeast fitness is not above 0.5. Take C31G C33U A37C A70U: the yeast fitness is not above 0.5. Consider U19A C30A A43G, for which the yeast fitness was not above 0.5. The same measure for C11G C24U G25A U47G: not above 0.5. Consider C4U G18A A69U, for which the yeast fitness stood at 0.743. The value for C34U A43G U54C was not above 0.5; that for U7C C24A C55A C62U A65C was not above 0.5. Regarding U7C C30G U54C C61G, the yeast fitness was not above 0.5.

On to U28C A45G, for which the yeast fitness was determined as 0.948. Take U2A U8A C33U A43U A57G G67U: the yeast fitness is not above 0.5. Take G25A C49U U64C: the yeast fitness turned out to be 0.782. The same measure for C46U G52C: 0.614; for A15G C62U A69U: 0.934. Consider C33U G39A A69C, for which the yeast fitness was not above 0.5. On to C5G G10C U47A A70G, for which the yeast fitness is not above 0.5. Regarding U7G C22U C49G G50C C66A, the yeast fitness is not above 0.5.

On to U8C G23C C29G A36G A45U, for which the yeast fitness was not above 0.5. With A20U G38C, the yeast fitness came out at 0.775. G9A G12A C30G U32C G50A: the yeast fitness is 0.554. With C4G U7A U19C A20C U53C, the yeast fitness is not above 0.5. In the case of U2G C33U A36U A43C A69C, the yeast fitness was 0.767. U8C G50C C55A C60A: the yeast fitness is not above 0.5. The value for U2A G39A A69G was 0.599; that for U16A A37U G56A A65U was not above 0.5.

Regarding C11U U13A, the yeast fitness came out at 0.832. Regarding C31G G67C, the yeast fitness was 0.888. In the case of U7G A15C G38C, the yeast fitness was not above 0.5. C34A G44C G68A: the yeast fitness is not above 0.5. With U26G C55G A65C A70U, the yeast fitness was not above 0.5. With C11U A43G, the yeast fitness was found to be 0.945. As for U3C C5A U8A G25A A45G, the yeast fitness was not above 0.5. As for C61A A69U, the yeast fitness came out at 0.816. Regarding G23C C24U, the yeast fitness was found to be 0.61. In the case of C30G U35C C66U, the yeast fitness is not above 0.5. Turning to U2A C5A C30U A69U, the yeast fitness was not above 0.5. In the case of C4A A21U U47G, the yeast fitness was found to be 0.535. With G38C U47C A65U, the yeast fitness is not above 0.5. Turning to C4G G10A C30G A43G, the yeast fitness is 0.659. The same measure for C4G U28A C31G: not above 0.5; for A15C U26C G67U A69G: not above 0.5. Take A40C C61A C66A: the yeast fitness is not above 0.5. Consider C4A A14G C22G C29U, for which the yeast fitness turned out to be 0.569. Take A15U A21C G52A: the yeast fitness is not above 0.5. As for G12A C30A C55A G67A, the yeast fitness is not above 0.5. With C11G G12C C60A C61A, the yeast fitness was not above 0.5. G12C G18C G41A A43G G48A: the yeast fitness is not above 0.5. With A65C A69U, the yeast fitness came to 0.921. C24U C46U: the yeast fitness was found to be 0.983. Take U28G: the yeast fitness amounted to 0.957. The value for C4A U13C C30U A40G C55A G63C A65C was not above 0.5. U2A A14G C22G C30G U47A: the yeast fitness is not above 0.5. For the variant A45C C55U A69U, the yeast fitness stood at 0.753. For the variant U8G A21G C27A U35A C62A A65C G67A, the yeast fitness was not above 0.5.

For C24U G39C, the yeast fitness stood at 0.735. Take A20U C27G C34A C46G C55A: the yeast fitness is not above 0.5. Take C4U U16G: the yeast fitness worked out at 1.05. As for C46U G48A, the yeast fitness stood at 0.93. For G9C C29G C30G G41A, the yeast fitness was not above 0.5. With U2G A40U C46G, the yeast fitness is not above 0.5. As for U8G G12A G44A, the yeast fitness worked out at 0.566.
